Laboratory results as given in ChEMBL document CHEMBL1649304, “Efficacy of posaconazole as treatment and prophylaxis against Fusarium solani” (Antimicrob Agents Chemother, 2010).
In brackets after ≈: the same amount, converted by molar mass. Activity calls are given as the source filed them. No cut-off for these calls is given here.

How the values were obtained:
[1] = tested on: Fusarium solani; test: Antifungal activity against low - inoculum 7.5 x 10^4 conidia/ml Fusarium solani infected in ICR mouse assessed as bacterial count in kidney tissue at 50 mg/kg, po BID treated 2 days prior of infection; format: functional
Summary of the method: (§1)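 Prophylaxis model: posaconazole oral suspension was given by gavage BID starting 2 days before i.v. conidial challenge and continued to day 9. ICR mice were made neutropenic with 5-fluorouracil 150 mg/kg i.v. 1 day pre-inoculation, with n ≥10 per regimen. Kidneys were homogenized and plated on potato dextrose agar, and CFU/g was read after 48 h. Results were compared with untreated controls by Mann-Whitney.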

[2] = tested on: Fusarium solani; test: Antifungal activity against low - inoculum 7.5 x 10^4 conidia/ml Fusarium solani infected in ICR mouse assessed as rate of survival at 12.5 mg/kg, po BID treated 2 days prior of infection; format: functional, organism-based; set-up: dose 12.5 mg/kg
Summary of the method: (§2)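 Dosing began 2 days before i.v. F. solani 95-2478 challenge in ICR mice made neutropenic with 5-fluorouracil (150 mg/kg i.v., day −1). Posaconazole oral suspension was gavaged BID through day 9, with observation off drug until day 15, n ≥10 per regimen. Moribund animals were euthanized and scored dead the next day. Kaplan-Meier median survival was compared with untreated controls.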

[3] = tested on: Fusarium solani; test: Antifungal activity against mid- inoculum 6.5 x 10^5 conidia/ml Fusarium solani infected in ICR mouse assessed as bacterial count in kidney tissue at 25 mg/kg, po BID treated 2 days prior of infection; format: functional; summary of the method: as §1
[4] = tested on: Fusarium solani; test: Antifungal activity against inoculum range 6.5 x 10^5 to 6.8 x 10^5 conidia/animal Fusarium solani infected in ICR mouse assessed as bacterial count in kidney tissue at 50 mg/kg, po BID treated after 12 hrs of inoculation; format: functional
Summary of the method: (§3)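 Outbred ICR mice were made neutropenic with 5-fluorouracil 150 mg/kg i.v. 1 day before i.v. infection with F. solani isolate 95-2478 conidia (0.2 ml). Posaconazole oral suspension was given by gavage BID from 12 h after inoculation until day 9. Kidneys from moribund animals were homogenized and plated on potato dextrose agar, and CFU/g was counted after 48 h. Group medians were compared with untreated controls by Mann-Whitney.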

[5] = tested on: Fusarium solani; test: Antifungal activity against mid- inoculum 6.5 x 10^5 conidia/ml Fusarium solani infected in ICR mouse assessed as bacterial count in kidney tissue at 50 mg/kg, po BID treated 2 days prior of infection; format: functional; summary of the method: as §1
[6] = tested on: Fusarium solani; test: Antifungal activity against inoculum range 6.5 x 10^5 to 6.8 x 10^5 conidia/animal Fusarium solani infected in ICR mouse assessed as rate of survival at 6.25 mg/kg, po BID treated after 12 hrs of inoculation; format: functional, organism-based; set-up: dose 6.25 mg/kg
Summary of the method: (§4)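 Neutropenic ICR mice (5-fluorouracil 150 mg/kg i.v., day −1) were infected i.v. with F. solani 95-2478 conidia. Posaconazole oral suspension was gavaged BID starting 12 h postinoculation and continued to day 9, then mice were followed off therapy to day 15. Moribund mice were euthanized and death was recorded the next day. Median and percent survival come from Kaplan-Meier curves versus untreated controls.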

[7] = tested on: Fusarium solani; test: Antifungal activity against inoculum range 6.5 x 10^5 to 6.8 x 10^5 conidia/animal Fusarium solani infected in ICR mouse assessed as rate of survival at 50 mg/kg, po BID treated after 12 hrs of inoculation; format: functional, organism-based; set-up: dose 50 mg/kg; summary of the method: as §4
[8] = tested on: Fusarium solani; test: Antifungal activity against inoculum range 6.5 x 10^5 to 6.8 x 10^5 conidia/animal Fusarium solani infected in ICR mouse assessed as rate of survival at 25 mg/kg, po BID treated after 12 hrs of inoculation; format: functional, organism-based; set-up: dose 25 mg/kg; summary of the method: as §4
[9] = tested on: Fusarium solani; test: Antifungal activity against inoculum range 6.5 x 10^5 to 6.8 x 10^5 conidia/animal Fusarium solani infected in ICR mouse assessed as bacterial count in kidney tissue at 25 mg/kg, po BID treated after 12 hrs of inoculation; format: functional; summary of the method: as §3
[10] = tested on: Fusarium solani; test: Antifungal activity against inoculum range 7.7 x 10^4 to 7.8 x 10^4 conidia/animal Fusarium solani infected in ICR mouse assessed as bacterial count in kidney tissue at 6.25 mg/kg, po BID treated after 12 hrs of inoculation; format: functional; summary of the method: as §3
[11] = tested on: Fusarium solani; test: Antifungal activity against inoculum of 1x10^4 conidia/ml Fusarium solani isolate 95-2478 after 48 hrs by XTT assay; format: functional, organism-based; conditions: isolate 95-2478, 48 h
Summary of the method: (§5)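 Isolate 95-2478 conidia were grown 10 days at 37°C on potato dextrose agar. They were exposed in microtiter trays to posaconazole (DMSO stock; final 0 to 8 μg/ml) in RPMI with 2% glucose and 0.165 M MOPS, pH 7.0. Incubation ran 24 or 48 h, and XTT reduction was read at 492 nm in triplicate. Absorbance was expressed as percent of growth control, and IC50/IC90 came from a four-parameter inhibitory sigmoid fit.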

[12] = tested on: Fusarium solani; test: Antifungal activity against low - inoculum 7.5 x 10^4 conidia/ml Fusarium solani infected in ICR mouse assessed as rate of survival at 50 mg/kg, po BID treated 2 days prior of infection; format: functional, organism-based; set-up: dose 50 mg/kg; summary of the method: as §2
[13] = tested on: Fusarium oxysporum; test: Antifungal activity against Fusarium oxysporum isolate infected in ICR mouse; format: functional
[14] = tested on: Fusarium solani; test: Antifungal activity against high inoculum 2.9 x 10^6 conidia/animal Fusarium solani infected in ICR mouse assessed as rate of survival at 25 mg/kg, po BID treated after 12 hrs of inoculation; format: functional, organism-based; set-up: dose 25 mg/kg; summary of the method: as §4
[15] = tested on: Fusarium solani; test: Antifungal activity against high inoculum 2.9 x 10^6 conidia/animal Fusarium solani infected in ICR mouse assessed as bacterial count in kidney tissue at 25 mg/kg, po BID treated after 12 hrs of inoculation; format: functional; summary of the method: as §3
[16] = tested on: Fusarium solani; test: Antifungal activity against inoculum range 7.7 x 10^4 to 7.8 x 10^4 conidia/animal Fusarium solani infected in ICR mouse assessed as bacterial count in kidney tissue at 50 mg/kg, po BID treated after 12 hrs of inoculation; format: functional; summary of the method: as §3
[17] = tested on: Fusarium solani; test: Antifungal activity against inoculum range 7.7 x 10^4 to 7.8 x 10^4 conidia/animal Fusarium solani infected in ICR mouse assessed as bacterial count in kidney tissue at 25 mg/kg, po BID treated after 12 hrs of inoculation; format: functional; summary of the method: as §3
[18] = tested on: Fusarium solani; test: Antifungal activity against inoculum range 7.7 x 10^4 to 7.8 x 10^4 conidia/animal Fusarium solani infected in ICR mouse assessed as bacterial count in kidney tissue at 12.5 mg/kg, po BID treated after 12 hrs of inoculation; format: functional; summary of the method: as §3
[19] = tested on: Fusarium solani; test: Antifungal activity against inoculum range 7.7 x 10^4 to 7.8 x 10^4 conidia/animal Fusarium solani infected in ICR mouse assessed as rate of survival at 12.5 mg/kg, po BID treated after 12 hrs of inoculation; format: functional, organism-based; set-up: dose 12.5 mg/kg; summary of the method: as §4
[20] = tested on: Fusarium solani; test: Antifungal activity against mid- inoculum 6.5 x 10^5 conidia/ml Fusarium solani infected in ICR mouse assessed as rate of survival at 12.5 mg/kg, po BID treated 2 days prior of infection; format: functional, organism-based; set-up: dose 12.5 mg/kg; summary of the method: as §2
[21] = tested on: Fusarium solani; test: Antifungal activity against inoculum of 1x10^4 conidia/ml Fusarium solani isolate 95-2478 after 24 hrs by XTT assay; format: functional, organism-based; conditions: isolate 95-2478, 24 h; summary of the method: as §5
[22] = tested on: Fusarium solani; test: Antifungal activity against mid- inoculum 6.5 x 10^5 conidia/ml Fusarium solani infected in ICR mouse assessed as rate of survival at 25 mg/kg, po BID treated 2 days prior of infection; format: functional, organism-based; set-up: dose 25 mg/kg; summary of the method: as §2
[23] = tested on: Fusarium solani; test: Antifungal activity against inoculum range 6.5 x 10^5 to 6.8 x 10^5 conidia/animal Fusarium solani infected in ICR mouse assessed as bacterial count in kidney tissue at 12.5 mg/kg, po BID treated after 12 hrs of inoculation; format: functional; summary of the method: as §3

CC[C@@H]([C@H](C)O)n1ncn(-c2ccc(N3CCN(c4ccc(OC[C@@H]5CO[C@@](Cn6cncn6)(c6ccc(F)cc6F)C5)cc4)CC3)cc2)c1=O [POSACONAZOLE]
log10CFU/g [1]: 2.9
Activity [2]: Active
log10CFU/g [3]: 5.5
log10CFU/g [4]: 5.4
log10CFU/g [5]: 4.7
Activity [6]: Active
Activity [7]: Active
Activity [8]: Active
log10CFU/g [9]: 5.6
log10CFU/g [10]: 5
IC50 [11]: 4.7 µg/mL (≈ 6.71 µM)
IC90 [11]: > 8 µg/mL
Activity [12]: Active
MIC [13]: > 16 µg/mL
Activity [14]: Active
log10CFU/g [15]: 5.3
log10CFU/g [16]: 4.6
log10CFU/g [17]: 5
log10CFU/g [18]: 5.1
Activity [19]: Active
Activity [20]: Active
IC50 [21]: 1.7 µg/mL (≈ 2.43 µM)
IC90 [21]: 4.1 µg/mL (≈ 5.85 µM)
Activity [22]: Active
log10CFU/g [23]: 5.8
